From PubChem
FID counter – counter-screen for HCV NS3 helicase inhibitors: DNA intercalator displacement | DNA fluorescent intercalator displacement, fluorescence | inhibition, % at 7.9 µM | 0.17% of 290,000 active; in the data active = inhibition above about 37%;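 note: higher means more ethidium bromide displaced from hairpin DNA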
core dimer inh – HCV core protein dimerization inhibition | TR-FRET GST/Flag-core106 dimerization, 1536-well | inhibition, % at 5 µM | 0.33% of 300,000 active | AID 1899;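 active = inhibition above the mean of all tested compounds plus 3 SD, set per screening campaign, cut at about 45% in these data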
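Material: Tagged HCV core106 pair (GST and Flag) | Amount: GST-core106 13.5 nM, Flag-core106 17 nM | Medium: KF-containing HEPES buffer, pH 7.45, DTT, CHAPS, BSA | Reagent: Eu donor and XL665 acceptor anti-tag antibodies | Schedule: 4 h at 22.5 °C | Technique: Time-resolved FRET, ex 340 nm, em 617 and 671 nm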
NS3 helicase inh – inhibitors of Hepatitis C virus NS3 helicase; NS3 helicase DNA unwinding, Cy5 molecular beacon fluorescence; inhibition, % at 10.9 µM; 0.56% of 290,000 active;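 active = inhibition above the mean of all tested compounds plus 3 SD, set per campaign, cut at about 35% in these data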
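assay system = NS3 helicase fragment of HCV | buffer or medium = MOPS pH 6.5, MgCl2, DTT, Tween20, BSA | timing = 60 min unwinding reaction at 25 °C after ATP addition | signal = Cy5 beacon fluorescence read at start and 1 h | read-out basis = % inhibition of unwinding | control set = low DMSO, high thioflavine S at 110 µM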
HSF1 inhib – HSF1 inhibition; NIH3T3-HGL HSE-luciferase, MG132-induced, luminescence 8 h; hits give low values; activity change, negative = inhibition, % at 7.5 µM (by protocol); 0.77% of 300,000 active; AID 2098;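 active = more than half of replicate wells show activity change below -50%, luminescence cut by over half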;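 note: luciferase reports HSF-1 transcriptional activity via heat shock element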
HSP90 refold inh – blocks HSP90-mediated luciferase refolding in reticulocyte lysate. 0.91% of 290,000 active. Rabbit reticulocyte lysate, luciferase refolding luminescence, 3 h. AID 1789. inhibition, % at 5.6 µM;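 active = inhibition above the screen-wide mean plus 3 SD, computed separately per campaign, cut at about 16% in these data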;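 note: inhibitors lower the luminescence because luciferase stays unfolded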
HSF1 activator – increases HSF-1 driven luciferase reporter signal. NIH3T3-HGL HSF-1 luciferase reporter, MG132, 8 h; 100% = twice DMSO control signal. activation, % at 9 µM. 1.7% of 300,000 active. AID 504408;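 active = mean replicate activation of at least 50% with a set share of replicates each reaching 50%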
Each line names hits and unclear results; the compound was inactive in the other large screens. Hits are enriched below; roughly 3.9% of the tested compounds scored in any of these assays.

O=C(Nc1cccc(Cl)c1)Nc1ccccc1C(=O)O	none
CCOC(=O)c1ccc(NC(=O)CCS(=O)(=O)c2ccc(Br)s2)cc1	HSF1 activator 117
COc1ccc(-c2nnc(Nc3nc4c(OC)cccc4s3)o2)c(OC)c1	HSF1 activator 60
CCOC(=O)c1c(-c2ccc(C)cc2)cn2ccccc12	HSF1 activator 78.1
Cc1ccccc1-c1cc(=O)c2c(O)cccc2o1	HSF1 activator 57.1 (no result: FID counter, NS3 helicase inh, HSP90 refold inh)
CC(=O)Nc1ccc(NC(=O)CCNS(=O)(=O)c2cccc3nsnc23)cc1	none
Cc1nc(NC(=O)CC(C)C)sc1-c1csc(Nc2ccc(Cl)cc2)n1	none
COc1cccc(Nc2nnc(SCC(=O)N(CC(C)C)CC(C)C)s2)c1	none
CCCS/C(N)=N/N=C/c1ccccc1O	HSF1 activator 56
CCOC(=O)c1nn(-c2ccccc2C)c2nc(-c3ccc(Cl)cc3)c(C#N)c(=O)n12	core dimer inh 56.1
COC(=O)c1ccc(C(=O)OC)c(NC(=O)CCC(=O)O)c1	none
Cc1ccc(Cl)c(N/C=C/C(=O)c2ccccc2)c1	none
Cc1nc2ccccn2c1-c1nnco1	none
CCOC(=O)c1c(NS(=O)(=O)Cc2ccccc2)sc2c1CCCC2	none
O=C(NCCCCNC(=O)c1ccccc1F)c1ccccc1F	none
CC(=O)Nc1cccc(-c2csc(Nc3ncccn3)n2)c1	none (no result: core dimer inh)
O/C(=C\c1nc2ccccc2[nH]1)c1cccs1	HSF1 activator 60
COc1ccc(N2CCN(C(=O)CN(C3CCCCC3)S(C)(=O)=O)CC2)cc1	none
CCN1C(=O)S/C(=C\c2ccc(N3CCOCC3)cc2C)C1=O	HSF1 activator 65
Cc1cccc(C)c1C(OCCN(C)C)C1CCCCC1 (centres undefined)	none
Cc1ccc(NC(=O)c2oc3ccccc3c2C)nc1	HSF1 activator 56
Fc1ccc(CN2CCN(c3ncnc4scc(-c5ccccc5)c34)CC2)cc1	HSF1 activator 84.0
NS(=O)(=O)c1cccc(NC(=O)CNC(=O)CC23CC4CC(CC(C4)C2)C3)c1	HSF1 inhib -76.8
Nc1ccc(C(=O)c2cccs2)cc1[N+](=O)[O-]	none
COc1cccc(-c2c(C(=O)N/N=C/c3ccc(C)s3)nnn2-c2nonc2N)c1	HSF1 inhib -87
CC(=O)Nc1ccc(NC(=O)C2CC(=O)N(c3cccc(Cl)c3)C2)cc1 (centres undefined)	none
COc1ccc(CNC(C)CCc2ccccc2)cc1 (centres undefined)	HSF1 inhib -67
CCN(c1ccccc1)S(=O)(=O)c1ccc(C(=O)NC2CCN(Cc3ccccc3)CC2)cc1	none (no result: FID counter, core dimer inh, NS3 helicase inh, HSP90 refold inh)
Nn1c(SCC(=O)NCc2ccccc2)nnc1C1CC1	HSF1 activator 52
CCOc1ccc(CCNC(=O)CN(C)S(=O)(=O)c2ccc3c(c2)CCC(=O)N3)cc1OCC	HSF1 inhib -54
Cc1ccccc1-c1nnn(C/C(N)=N/O)n1	none
CC(C)(C)c1nnc(NC(=O)Cc2ccc(Br)cc2)s1	none
O=C(COC(=O)c1nsc(Cl)c1Cl)NC1CCCCC1	none
Cc1ccccc1C(=O)O/N=C1\CCS(=O)(=O)c2sccc21	HSF1 activator 74
COC(=O)c1cn(CC(=O)NC2CCCCCC2)c2ccccc12	none
CCCCNC(=O)CSc1nnc(-c2ccc(S(=O)(=O)N3CCCC3)cc2)n1C	none
CCN(CC)CCn1c2c(c(SCC(=O)Nc3cccc(C(C)=O)c3)nc1=O)CCCC2	none (no result: FID counter, core dimer inh, NS3 helicase inh, HSP90 refold inh)
COc1ccc(C(C)=O)cc1Cn1nc(C)c([N+](=O)[O-])c1C	none
CCOc1ccc(C2NCCc3cc(OC)c(OC)cc32)cc1OC (centres undefined)	none
COc1ccc2c(c1)C1=NN(/C(C)=C/C(C)=O)C(c3ccc(F)cc3)C1CC2 (centres undefined)	HSF1 activator 53
COc1ccccc1-c1cc(C(=O)NC(C)C)no1	HSF1 activator 54.0
CCCc1ccc2oc(C(=O)N3CCC(COC)C3)c(C)c2c1 (centres undefined)	HSF1 activator 60.9
COc1cc([N+](=O)[O-])c2ncsc2c1	none
Cc1nn(C)cc1CN1CCCC(C(=O)c2ccc(-c3ccccc3)c(F)c2)C1 (centres undefined)	none
Cc1ccc(OCC(=O)Nc2ccccc2C(=O)N2CCCCC2)cc1	HSF1 inhib -53
CN(C)CCN(Cc1ccco1)C(=O)c1oc2ccccc2c1NC(=O)COc1ccccc1	FID counter 38
CC(C)(C)c1[nH]nc2c1C(c1ccco1)C(C#N)=C(N)O2 (centres undefined)	none
Cn1c(N/N=C/c2c[nH]c3ccccc23)nc2ccccc21	HSF1 activator 61.2
O=[N+]([O-])c1cccc(N/N=C/c2cccc(O)c2O)c1	HSF1 activator 65
O=C(CCCc1ccccc1)NC12CC3CC(CC(C3)C1)C2	HSF1 activator 69.2
N#CC(C#N)=Cc1ccc(NC(=O)c2ccc(Br)cc2)cc1	none
Cc1nc(SCC(=O)NCc2ccco2)c2c(C)c(C)sc2n1	none
O=c1[nH]c(CCl)nc2cc(-c3ccc(F)cc3)sc12	HSF1 activator 53
COc1ccc(N2CCN(C(=O)CCS(=O)(=O)c3ccc4c(c3)NC(=O)CO4)CC2)cc1	none
CCOC(=O)c1c(N2C(=O)C=CC2=O)sc(C)c1C	HSF1 activator 55
NC(=O)CC(NC(=O)Cc1ccc(Br)cc1)c1ccc(N2CCN(c3ccc(F)cc3)CC2)c([N+](=O)[O-])c1 (centres undefined)	none (no result: FID counter, NS3 helicase inh, HSP90 refold inh)
Nc1ccc2c(c1)C(=O)C(=O)c1ccccc1-2	HSF1 inhib -94.9, HSP90 refold inh 16.3
COc1ccccc1CN1CCN(S(=O)(=O)c2ccc(C)cc2)CC1	none (no result: FID counter, NS3 helicase inh, HSP90 refold inh)
CCOC(=O)Cn1nnnc1C(C(C)C)N(Cc1cc2c(C)cc(C)cc2[nH]c1=O)C1CCCC1 (centres undefined)	HSF1 activator 122.9
COc1ccc(OC)c(S(=O)(=O)CC(=O)c2cc3ccc(OC)cc3oc2=O)c1	core dimer inh 62
O=C(O)C(Sc1ccncn1)c1ccccc1 (centres undefined)	none
Cc1ccc2c(c1)c(C)c(C)n2CC(O)Cn1nnc2ccccc21 (centres undefined)	HSF1 inhib -89
Fc1ccccc1CSc1nc2ccccc2[nH]1	HSF1 activator 71.4
C#CCn1c(=NC(=O)c2ccc(S(=O)(=O)N3CCCc4ccccc43)cc2)sc2cc(S(N)(=O)=O)ccc21	core dimer inh 52, HSF1 activator 53
COc1cccc(N2CCN(C(=O)c3c(C)nn(-c4ccccc4)c3C)CC2)c1	none
CCOC(=O)N1CCN(c2cc(NCCC(=O)O)c3c4c(onc24)-c2ccccc2C3=O)CC1	NS3 helicase inh 36.0 (no result: HSF1 inhib, HSF1 activator)
Cc1nn(Cc2noc(C(=O)NCc3ccc4c(c3)OCO4)n2)c(C)c1Br	none
Cc1csc2nc(CSc3ccc(Cl)cc3)cn12	HSF1 activator 67.5
COc1cc(SC#N)ccc1N=Cc1c(C)[nH]n(-c2ccc(C)cc2C)c1=O	none
